Measurements published in ChEMBL document CHEMBL1781898, “Orally active achiral N-hydroxyformamide inhibitors of ADAM-TS4 (aggrecanase-1) and ADAM-TS5 (aggrecanase-2) for the treatment of osteoarthritis” (Bioorg Med Chem Lett, 2011).
pIC50: −log10 of the molar value.

What was measured:
[1] = target: T1, A disintegrin and metalloproteinase with thrombospondin motifs 4 (Homo sapiens, UniProt O75173); test: Inhibition of ADAMTS-4 assessed as substrate cleavage after 16 hrs by fluorescence assay
T1 sequence (O75173 whole entry): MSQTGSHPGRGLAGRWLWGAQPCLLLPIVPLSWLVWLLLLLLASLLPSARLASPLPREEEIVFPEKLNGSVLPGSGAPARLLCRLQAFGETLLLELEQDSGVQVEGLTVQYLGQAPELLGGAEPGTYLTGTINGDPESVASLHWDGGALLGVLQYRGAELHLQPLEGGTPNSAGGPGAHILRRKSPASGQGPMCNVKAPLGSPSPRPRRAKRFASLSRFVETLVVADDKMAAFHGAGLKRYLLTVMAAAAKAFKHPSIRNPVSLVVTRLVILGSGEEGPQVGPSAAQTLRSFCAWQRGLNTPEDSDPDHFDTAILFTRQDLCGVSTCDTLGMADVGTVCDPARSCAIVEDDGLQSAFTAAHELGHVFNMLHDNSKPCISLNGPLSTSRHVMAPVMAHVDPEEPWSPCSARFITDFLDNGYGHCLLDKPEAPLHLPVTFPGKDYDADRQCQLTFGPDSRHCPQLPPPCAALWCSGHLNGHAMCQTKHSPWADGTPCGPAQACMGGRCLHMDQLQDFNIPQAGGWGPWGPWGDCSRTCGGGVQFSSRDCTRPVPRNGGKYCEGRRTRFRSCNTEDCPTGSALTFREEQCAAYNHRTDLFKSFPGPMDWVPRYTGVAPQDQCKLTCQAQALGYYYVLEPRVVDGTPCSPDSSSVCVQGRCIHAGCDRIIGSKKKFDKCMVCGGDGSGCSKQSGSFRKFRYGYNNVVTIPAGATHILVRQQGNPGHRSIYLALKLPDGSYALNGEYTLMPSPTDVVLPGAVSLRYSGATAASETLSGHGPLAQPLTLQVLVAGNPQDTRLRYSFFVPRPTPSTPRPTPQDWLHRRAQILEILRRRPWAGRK
Summary of the method: (§1)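 Enzyme inhibition IC50s derived from at least six measurements, standard errors normally <5% within an assay; a standard compound run to keep assay-to-assay variability within twofold.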

[2] = target: T2, A disintegrin and metalloproteinase with thrombospondin motifs 5 (Homo sapiens, UniProt Q9UNA0); test: Inhibition of ADAMTS-5 assessed as substrate cleavage after 16 hrs by fluorescence assay; summary of the method: as §1
T2 sequence (Q9UNA0 whole entry): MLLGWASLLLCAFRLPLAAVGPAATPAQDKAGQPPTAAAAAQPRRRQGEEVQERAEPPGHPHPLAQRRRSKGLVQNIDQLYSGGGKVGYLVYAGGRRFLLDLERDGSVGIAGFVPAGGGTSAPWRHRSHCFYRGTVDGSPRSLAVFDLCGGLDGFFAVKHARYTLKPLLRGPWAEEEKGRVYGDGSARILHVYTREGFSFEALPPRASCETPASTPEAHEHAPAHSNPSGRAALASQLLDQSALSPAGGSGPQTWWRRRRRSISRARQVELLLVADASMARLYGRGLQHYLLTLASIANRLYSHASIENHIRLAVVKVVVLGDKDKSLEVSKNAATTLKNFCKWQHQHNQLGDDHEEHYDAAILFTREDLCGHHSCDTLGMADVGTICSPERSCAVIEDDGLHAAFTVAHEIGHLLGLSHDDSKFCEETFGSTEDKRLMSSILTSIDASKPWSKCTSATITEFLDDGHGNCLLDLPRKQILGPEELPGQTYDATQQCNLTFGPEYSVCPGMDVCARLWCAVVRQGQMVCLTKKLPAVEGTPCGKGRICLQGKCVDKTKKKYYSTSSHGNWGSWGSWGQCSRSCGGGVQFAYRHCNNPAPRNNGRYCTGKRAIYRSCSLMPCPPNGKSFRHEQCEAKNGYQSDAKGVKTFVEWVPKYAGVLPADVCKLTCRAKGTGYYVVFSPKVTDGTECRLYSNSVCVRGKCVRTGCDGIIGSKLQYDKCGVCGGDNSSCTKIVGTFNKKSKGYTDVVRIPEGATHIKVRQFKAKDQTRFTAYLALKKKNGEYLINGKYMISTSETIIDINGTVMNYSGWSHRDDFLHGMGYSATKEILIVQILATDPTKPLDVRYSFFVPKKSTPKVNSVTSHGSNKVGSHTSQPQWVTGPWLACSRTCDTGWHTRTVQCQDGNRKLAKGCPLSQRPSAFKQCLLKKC

[3] = target: Collagenase 3 (Homo sapiens, UniProt P45452); test: Inhibition of recombinant human MMP-13 assessed as substrate cleavage after 20 hrs by fluorescence assay; summary of the method: as §1
[4] = target: Matrix metalloproteinase-14 (Homo sapiens, UniProt P50281); test: Inhibition of recombinant human MMP-14 assessed as substrate cleavage after 20 hrs by fluorescence assay; summary of the method: as §1
[5] = target: T3, Interstitial collagenase (Homo sapiens, UniProt P03956); test: Inhibition of recombinant human MMP-1 assessed as substrate cleavage after 20 hrs by fluorescence assay; summary of the method: as §1
T3 sequence (P03956 whole entry): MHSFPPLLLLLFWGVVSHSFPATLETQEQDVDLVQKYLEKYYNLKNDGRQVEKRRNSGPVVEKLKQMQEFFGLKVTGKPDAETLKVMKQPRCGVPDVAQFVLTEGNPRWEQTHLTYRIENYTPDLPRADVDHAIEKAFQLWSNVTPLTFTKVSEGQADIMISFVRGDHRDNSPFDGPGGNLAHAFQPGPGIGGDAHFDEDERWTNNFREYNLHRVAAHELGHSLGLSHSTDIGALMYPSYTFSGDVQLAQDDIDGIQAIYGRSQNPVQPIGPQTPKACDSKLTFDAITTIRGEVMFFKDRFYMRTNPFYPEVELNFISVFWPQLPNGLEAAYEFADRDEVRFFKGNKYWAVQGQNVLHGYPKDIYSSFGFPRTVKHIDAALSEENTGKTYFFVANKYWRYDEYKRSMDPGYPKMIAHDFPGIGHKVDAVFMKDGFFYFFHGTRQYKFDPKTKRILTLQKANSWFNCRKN

[6] = target: 72 kDa type IV collagenase (Homo sapiens, UniProt P08253); test: Inhibition of recombinant human MMP-2 assessed as substrate cleavage after 20 hrs by fluorescence assay; summary of the method: as §1
[7] = target: Matrix metalloproteinase-9 (Homo sapiens, UniProt P14780); test: Inhibition of recombinant human MMP-9 assessed as substrate cleavage after 20 hrs by fluorescence assay; summary of the method: as §1
[8] = Intrinsic clearance in human liver microsomes; format: ADME, Microsome
Summary of the method: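 Human liver microsome metabolism; intrinsic clearance expressed as μL/min/mg, reported as mean of eight separate experiments.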

[9] = Clearance in rat at 2 mg/kg, iv; format: ADME, organism-based; design: dose 2 mg/kg, route intravenous; conditions: in vivo
Summary of the method: (§2)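 Rat iv PK: 2 mg/kg iv, n = 2 animals; clearance, half-life and Vdss determined.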

[10] = Volume of distribution at steady state in rat at 2 mg/kg, iv; format: ADME, organism-based; design: dose 2 mg/kg, route intravenous; conditions: in vivo, read-out: Vdss; summary of the method: as §2
[11] = Half life in rat at 2 mg/kg, iv; format: ADME, organism-based; design: dose 2 mg/kg, route intravenous; conditions: in vivo; summary of the method: as §2
[12] = target: Cytochrome P450 3A4 (Homo sapiens, UniProt P08684); test: Inhibition of CYP3A4; format: ADME
Summary of the method: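 Inhibition of cytochrome P450 isoforms 1A2, 2C9, 2C19, 2D6 and 3A4, reported as pIC50.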

Sequence of 72 kDa type IV collagenase (P08253 whole entry): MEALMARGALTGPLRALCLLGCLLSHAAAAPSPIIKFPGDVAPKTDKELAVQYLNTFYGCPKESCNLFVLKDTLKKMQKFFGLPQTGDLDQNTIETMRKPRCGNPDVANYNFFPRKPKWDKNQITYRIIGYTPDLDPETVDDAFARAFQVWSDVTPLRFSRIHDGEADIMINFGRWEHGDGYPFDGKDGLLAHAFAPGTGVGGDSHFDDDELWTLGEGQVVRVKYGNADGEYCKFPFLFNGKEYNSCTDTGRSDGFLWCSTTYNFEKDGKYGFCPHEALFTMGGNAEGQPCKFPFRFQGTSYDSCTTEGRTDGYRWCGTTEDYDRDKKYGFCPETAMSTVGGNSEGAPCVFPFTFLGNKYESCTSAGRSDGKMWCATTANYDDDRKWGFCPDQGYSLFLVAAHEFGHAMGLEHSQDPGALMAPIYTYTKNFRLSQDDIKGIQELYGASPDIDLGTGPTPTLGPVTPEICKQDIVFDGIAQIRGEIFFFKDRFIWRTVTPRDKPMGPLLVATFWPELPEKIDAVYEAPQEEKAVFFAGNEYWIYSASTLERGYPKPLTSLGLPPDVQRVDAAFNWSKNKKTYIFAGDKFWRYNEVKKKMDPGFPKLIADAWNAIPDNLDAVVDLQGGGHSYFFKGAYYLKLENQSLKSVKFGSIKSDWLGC
Sequence of Cytochrome P450 3A4 (P08684 whole entry, canonical isoform): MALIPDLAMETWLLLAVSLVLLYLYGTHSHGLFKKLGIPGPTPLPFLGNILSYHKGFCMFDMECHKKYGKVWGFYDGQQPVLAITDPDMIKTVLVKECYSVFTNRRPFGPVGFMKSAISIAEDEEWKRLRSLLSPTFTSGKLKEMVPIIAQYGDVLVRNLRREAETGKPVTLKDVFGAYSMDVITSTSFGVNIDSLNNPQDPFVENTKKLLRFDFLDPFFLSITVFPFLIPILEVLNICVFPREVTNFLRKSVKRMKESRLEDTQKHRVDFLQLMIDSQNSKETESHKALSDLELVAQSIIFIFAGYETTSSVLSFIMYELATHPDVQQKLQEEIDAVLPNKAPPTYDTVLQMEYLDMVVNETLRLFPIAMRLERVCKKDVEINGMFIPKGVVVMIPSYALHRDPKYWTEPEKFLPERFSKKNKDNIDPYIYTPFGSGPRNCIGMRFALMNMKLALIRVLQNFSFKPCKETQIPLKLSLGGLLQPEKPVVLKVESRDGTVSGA
Sequence of Matrix metalloproteinase-9 (P14780 whole entry): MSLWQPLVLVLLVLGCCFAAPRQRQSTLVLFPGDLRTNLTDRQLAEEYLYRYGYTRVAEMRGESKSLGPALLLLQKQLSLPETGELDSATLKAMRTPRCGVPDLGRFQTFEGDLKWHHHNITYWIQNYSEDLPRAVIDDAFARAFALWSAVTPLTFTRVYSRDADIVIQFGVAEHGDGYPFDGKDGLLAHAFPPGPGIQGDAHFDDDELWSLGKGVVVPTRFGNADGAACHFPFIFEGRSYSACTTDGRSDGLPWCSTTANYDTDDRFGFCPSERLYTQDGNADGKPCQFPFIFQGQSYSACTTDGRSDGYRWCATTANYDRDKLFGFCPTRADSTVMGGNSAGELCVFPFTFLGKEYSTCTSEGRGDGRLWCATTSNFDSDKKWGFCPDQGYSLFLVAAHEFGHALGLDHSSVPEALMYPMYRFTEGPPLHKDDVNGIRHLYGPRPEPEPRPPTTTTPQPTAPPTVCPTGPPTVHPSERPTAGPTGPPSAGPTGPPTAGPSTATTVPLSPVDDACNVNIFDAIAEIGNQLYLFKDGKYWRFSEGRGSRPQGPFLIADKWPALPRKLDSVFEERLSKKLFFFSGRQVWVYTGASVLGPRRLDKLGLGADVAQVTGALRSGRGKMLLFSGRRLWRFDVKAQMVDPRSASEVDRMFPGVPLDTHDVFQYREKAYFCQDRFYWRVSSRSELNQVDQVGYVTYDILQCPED

Cc1nsc(C)c1CCC1CCN(S(=O)(=O)CC2(N(O)C=O)CCOCC2)CC1
pIC50 [1]: 7.89
pIC50 [2]: 6.35
pIC50 [3]: < 5.00
pIC50 [4]: < 5.00
pIC50 [5]: < 5.00
pIC50 [6]: < 5.00
pIC50 [7]: < 5.00
microsomal CLint [8]: 8.5 µL/min/mg
clearance [9]: 18 mL/min/kg
Vd [10]: 2 L/kg
half-life [11]: 6.3 h

Cc1cc(CCC2CCN(S(=O)(=O)CC3(N(O)C=O)CCOCC3)CC2)c(C)cn1
pIC50 [1]: 7.74
pIC50 [2]: 5.47
pIC50 [3]: 4.34
pIC50 [4]: < 4.00
pIC50 [5]: < 5.00
pIC50 [6]: 4.21
pIC50 [7]: < 4.00
microsomal CLint [8]: 4.3 µL/min/mg
clearance [9]: 20 mL/min/kg
Vd [10]: 2 L/kg
half-life [11]: 4 h

Cc1noc(C)c1CCC1CCN(S(=O)(=O)CC2(N(O)C=O)CCS(=O)(=O)CC2)CC1
pIC50 [1]: 7.80
pIC50 [2]: 6.57
pIC50 [3]: < 5.00
pIC50 [4]: < 5.00
pIC50 [5]: < 5.00
pIC50 [12]: < 5.00
pIC50 [6]: < 5.00
pIC50 [7]: < 5.00
microsomal CLint [8]: 4.9 µL/min/mg

Cc1noc(C)c1CCC1CCN(S(=O)(=O)CC2(N(O)C=O)CCN(C(=O)C3CCC3)CC2)CC1
pIC50 [1]: 8.00
pIC50 [2]: 6.57
pIC50 [3]: < 5.00
pIC50 [4]: < 5.00
pIC50 [5]: < 5.00
pIC50 [12]: < 5.00
pIC50 [6]: < 5.00
pIC50 [7]: < 5.00
microsomal CLint [8]: 65 µL/min/mg

Cc1noc(C)c1CCC1CCN(S(=O)(=O)CC2(N(O)C=O)CCOC(C)(C)C2)CC1 (stereo not given)
pIC50 [1]: 8.01
pIC50 [2]: 6.60
pIC50 [3]: < 5.00
pIC50 [4]: < 5.00
pIC50 [5]: < 5.00
pIC50 [12]: < 5.00
pIC50 [6]: < 5.00
pIC50 [7]: < 5.00
microsomal CLint [8]: 12 µL/min/mg

CC(C)(CS(=O)(=O)N1CCN(c2ccc(F)cc2)CC1)N(O)C=O
pIC50 [1]: 7.04
pIC50 [3]: 5.85
pIC50 [4]: 5.85
pIC50 [5]: < 5.00
pIC50 [12]: < 5.00

CN1CCC(CS(=O)(=O)N2CCN(c3ccc(F)cc3)CC2)(N(O)C=O)CC1
pIC50 [1]: 6.28
pIC50 [3]: 6.24
pIC50 [4]: 5.54
pIC50 [5]: < 5.17
pIC50 [12]: < 5.00

Cc1cc(F)ccc1CCC1CCN(S(=O)(=O)CC2(N(O)C=O)CCOCC2)CC1
pIC50 [1]: 8.35
pIC50 [2]: 7.16
pIC50 [3]: 6.03
pIC50 [4]: 5.51
pIC50 [5]: < 5.00
pIC50 [6]: 5.89
pIC50 [7]: 5.51
microsomal CLint [8]: < 2 µL/min/mg
clearance [9]: 15 mL/min/kg
Vd [10]: 2 L/kg

CC(CS(=O)(=O)N1CCN(c2ccc(F)cc2)CC1)N(O)C=O (racemic)
pIC50 [3]: 6.81
pIC50 [4]: 6.65
pIC50 [5]: < 5.00
pIC50 [12]: 6.00

Cc1ccccc1CCC1CCN(S(=O)(=O)CC2(N(O)C=O)CCOCC2)CC1
pIC50 [1]: 8.25
pIC50 [2]: 7.51
pIC50 [3]: < 6.22
pIC50 [4]: < 6.11
pIC50 [5]: < 5.00
pIC50 [6]: 6.21
pIC50 [7]: < 5.74
microsomal CLint [8]: < 2 µL/min/mg

Cc1cc(S(C)(=O)=O)ccc1CCC1CCN(S(=O)(=O)CC2(N(O)C=O)CCOCC2)CC1
pIC50 [1]: 8.24
pIC50 [2]: 6.28
pIC50 [3]: 5.77
pIC50 [4]: < 5.00
pIC50 [5]: < 5.00
pIC50 [6]: 5.48
pIC50 [7]: < 5.00
microsomal CLint [8]: 2 µL/min/mg

Cc1noc(C)c1CCC1CCN(S(=O)(=O)CC2(N(O)C=O)CCN(C)CC2)CC1
pIC50 [1]: 7.72
pIC50 [2]: 5.92
pIC50 [3]: < 5.00
pIC50 [4]: < 5.00
pIC50 [5]: < 5.00
pIC50 [12]: < 5.00
pIC50 [6]: < 5.00
pIC50 [7]: < 5.00
microsomal CLint [8]: < 2 µL/min/mg

Cc1ncccc1CCC1CCN(S(=O)(=O)CC2(N(O)C=O)CCOCC2)CC1
pIC50 [1]: 6.40
pIC50 [2]: 5.27
pIC50 [3]: 5.70
pIC50 [4]: 5.10
pIC50 [5]: < 5.00
pIC50 [6]: 5.42
pIC50 [7]: < 5.00
microsomal CLint [8]: < 2 µL/min/mg

Cc1noc(C)c1CCC1CCN(S(=O)(=O)CC2(N(O)C=O)CCC(F)(F)CC2)CC1
pIC50 [1]: 7.70
pIC50 [2]: 6.39
pIC50 [3]: < 5.00
pIC50 [4]: < 5.00
pIC50 [5]: < 5.00
pIC50 [12]: < 5.00
pIC50 [6]: < 5.00
pIC50 [7]: < 5.00
microsomal CLint [8]: 13 µL/min/mg
